Source: ChEMBL document CHEMBL4118021, “Studies of TAK1-centered polypharmacology with novel covalent TAK1 inhibitors” (Bioorg Med Chem, 2017)
Calls of active or inactive are those of the source. The rule behind the calls is not given here.

What was measured:
[1] = molecular target: T1, Mitogen-activated protein kinase kinase kinase 7 (Homo sapiens) (UniProt O43318); test: Inhibition of TAK1 in RA patient-derived synovial fibroblasts assessed as inhibition of IL-1alpha-induced cytokine secretion at 3 uM preincubated for 3 hrs followed by IL-1alpha stimulation measured after 18 hrs by sandwich immunoassay
T1 sequence (whole entry): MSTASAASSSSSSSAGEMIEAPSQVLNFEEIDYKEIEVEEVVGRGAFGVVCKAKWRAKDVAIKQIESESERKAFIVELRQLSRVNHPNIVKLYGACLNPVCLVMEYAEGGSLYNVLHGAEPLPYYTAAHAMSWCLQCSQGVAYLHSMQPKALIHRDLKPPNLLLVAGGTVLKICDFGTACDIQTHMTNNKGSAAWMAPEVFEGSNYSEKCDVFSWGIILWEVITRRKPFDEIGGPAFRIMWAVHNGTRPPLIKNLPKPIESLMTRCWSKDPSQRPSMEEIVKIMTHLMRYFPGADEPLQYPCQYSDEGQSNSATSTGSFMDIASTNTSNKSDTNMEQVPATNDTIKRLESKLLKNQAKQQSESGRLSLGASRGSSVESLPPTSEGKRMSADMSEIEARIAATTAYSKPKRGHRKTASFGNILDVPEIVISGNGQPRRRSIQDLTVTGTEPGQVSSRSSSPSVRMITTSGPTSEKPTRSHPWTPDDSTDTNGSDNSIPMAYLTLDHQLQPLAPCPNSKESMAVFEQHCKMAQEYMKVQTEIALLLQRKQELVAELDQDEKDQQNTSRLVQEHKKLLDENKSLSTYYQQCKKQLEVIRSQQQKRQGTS
How it was run: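 Primary RA synovial fibroblasts (donor RA2159) seeded 1000 cells/well and grown ~24 h at 37 °C, 5% CO2. Starved overnight in basal medium, then ~4 h in basal medium with 0.1% BSA. Two adjacent wells pooled per replicate, in biological duplicate. Supernatants diluted 1:3 and run on Luminex 27-plex/21-plex sandwich immunoassays for 48 analytes, with spiked-ligand and mock-supernatant background controls.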

[2] = molecular target: Medium-chain specific acyl-CoA dehydrogenase, mitochondrial (Homo sapiens) (UniProt P11310); test: Binding affinity to ACADM in human NCI-H23 cells at 1 uM by mass spectrometry based pull down assay; type: cell-based
Medium-chain specific acyl-CoA dehydrogenase, mitochondrial (Homo sapiens), sequence (P11310 whole entry): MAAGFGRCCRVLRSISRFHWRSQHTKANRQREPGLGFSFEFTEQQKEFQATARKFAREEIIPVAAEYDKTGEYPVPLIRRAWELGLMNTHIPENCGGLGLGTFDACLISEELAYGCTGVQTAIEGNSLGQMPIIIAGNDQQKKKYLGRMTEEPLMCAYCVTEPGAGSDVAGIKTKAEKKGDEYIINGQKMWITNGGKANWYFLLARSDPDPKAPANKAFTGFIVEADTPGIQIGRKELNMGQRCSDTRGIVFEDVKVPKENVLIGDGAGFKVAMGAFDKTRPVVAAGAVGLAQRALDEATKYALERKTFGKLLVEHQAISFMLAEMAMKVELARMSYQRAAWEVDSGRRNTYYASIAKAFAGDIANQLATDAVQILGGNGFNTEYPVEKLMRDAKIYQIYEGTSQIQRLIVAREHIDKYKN
How it was run: (§1)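 NCI-H23 or NCI-H358 cells were grown and lysed. Lysates were incubated overnight at 4 °C with 1 μM biotinylated covalent probe or DMSO, then pulled down on streptavidin beads. Proteins were run on polyacrylamide gels and stained with Coomassie. Bands were excised, digested and identified by mass spectrometry.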

[3] = molecular target: T1, Mitogen-activated protein kinase kinase kinase 7 (Homo sapiens); test: Binding affinity to MAP3K7 in human NCI-H23 cells at 1 uM by mass spectrometry based pull down assay; type: cell-based
[4] = molecular target: V-type proton ATPase catalytic subunit A (Homo sapiens) (UniProt P38606); test: Binding affinity to ATP6V1A in human NCI-H358 cells at 1 uM by mass spectrometry based pull down assay; type: cell-based
V-type proton ATPase catalytic subunit A (Homo sapiens), sequence (P38606 whole entry): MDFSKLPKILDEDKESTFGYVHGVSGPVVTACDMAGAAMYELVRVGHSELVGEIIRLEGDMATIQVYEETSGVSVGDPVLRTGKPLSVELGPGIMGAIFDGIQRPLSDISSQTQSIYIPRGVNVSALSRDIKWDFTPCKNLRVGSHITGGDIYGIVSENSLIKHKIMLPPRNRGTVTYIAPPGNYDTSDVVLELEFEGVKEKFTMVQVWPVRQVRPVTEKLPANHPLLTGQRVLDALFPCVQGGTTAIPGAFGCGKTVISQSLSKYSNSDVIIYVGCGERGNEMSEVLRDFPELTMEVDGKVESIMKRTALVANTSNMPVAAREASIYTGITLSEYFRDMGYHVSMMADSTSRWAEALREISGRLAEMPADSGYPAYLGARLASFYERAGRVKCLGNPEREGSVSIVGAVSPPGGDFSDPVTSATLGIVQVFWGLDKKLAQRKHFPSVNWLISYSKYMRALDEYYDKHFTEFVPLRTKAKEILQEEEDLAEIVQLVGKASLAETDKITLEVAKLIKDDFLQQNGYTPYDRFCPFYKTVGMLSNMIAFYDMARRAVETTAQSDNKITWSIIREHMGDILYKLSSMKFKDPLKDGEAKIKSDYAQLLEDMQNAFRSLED

[5] = molecular target: X antigen family member 1 (Homo sapiens) (UniProt Q9HD64); test: Binding affinity to XAGE1B in human NCI-H23 cells at 1 uM by mass spectrometry based pull down assay; type: cell-based
X antigen family member 1 (Homo sapiens), sequence (Q9HD64 whole entry): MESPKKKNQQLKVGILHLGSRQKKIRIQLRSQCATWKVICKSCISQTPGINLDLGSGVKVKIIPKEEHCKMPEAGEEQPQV

NCI-H23 = test: Binding affinity to PSMA7 in human NCI-H23 cells at 1 uM by mass spectrometry based pull down assay; type: cell-based
[6] = molecular target: Aldehyde dehydrogenase X, mitochondrial (Homo sapiens) (UniProt P30837); test: Binding affinity to ALDH1B1 in human NCI-H23 cells at 1 uM by mass spectrometry based pull down assay; type: cell-based; how it was run: as §1
Aldehyde dehydrogenase X, mitochondrial (Homo sapiens), sequence (P30837 whole entry): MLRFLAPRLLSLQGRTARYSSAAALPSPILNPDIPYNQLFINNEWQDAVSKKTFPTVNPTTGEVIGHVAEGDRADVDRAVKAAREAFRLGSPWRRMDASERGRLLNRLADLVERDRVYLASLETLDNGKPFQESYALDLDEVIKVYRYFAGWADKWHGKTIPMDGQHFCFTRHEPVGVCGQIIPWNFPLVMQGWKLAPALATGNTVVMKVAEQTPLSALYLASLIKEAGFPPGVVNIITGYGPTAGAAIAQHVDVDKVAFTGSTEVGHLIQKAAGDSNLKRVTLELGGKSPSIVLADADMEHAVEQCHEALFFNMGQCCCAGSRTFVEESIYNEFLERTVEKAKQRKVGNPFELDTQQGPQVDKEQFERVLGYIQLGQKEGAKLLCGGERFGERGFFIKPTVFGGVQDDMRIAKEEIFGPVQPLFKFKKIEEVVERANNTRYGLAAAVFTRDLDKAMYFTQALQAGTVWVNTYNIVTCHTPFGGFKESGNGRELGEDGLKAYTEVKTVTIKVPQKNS

[7] = molecular target: T2, 80S Ribosome (Homo sapiens) (UniProt P08865+P42677+P62753+P15880+P23396+P61247+P62701+P22090+P46782+P62081+P62241+P46781+P46783+P62280+P25398+P62277+P62263+P62841+P62244+P62249+P08708+P62269+P39019+P60866+P63220+P62266+P62847+P62851+P62854+P62979+P62857+P62273+P62861+P39023+P36578+P46777+Q02878+P18124+P62424+P62917+P32969+P27635+P62906+P62913+P30050+P26373+P40429+P50914+P61313+P18621+Q07020+Q02543+P84098+P46778+P35268+P62829+P62750+P83731+P61254+P61353+P46776+P46779+P47914+P62888+P62899+P62910+P49207+P42766+P18077+Q9Y3U8+P83881+P61927+P61513+P63173+P62891+P62945+P05388+P05386); test: Binding affinity to RPLP1 in human NCI-H23 cells at 1 uM by mass spectrometry based pull down assay; type: cell-based
[8] = molecular target: Plakophilin-1 (Homo sapiens) (UniProt Q13835); test: Binding affinity to PKP1 in human NCI-H23 cells at 1 uM by mass spectrometry based pull down assay; type: cell-based
Plakophilin-1 (Homo sapiens), sequence (Q13835 whole entry): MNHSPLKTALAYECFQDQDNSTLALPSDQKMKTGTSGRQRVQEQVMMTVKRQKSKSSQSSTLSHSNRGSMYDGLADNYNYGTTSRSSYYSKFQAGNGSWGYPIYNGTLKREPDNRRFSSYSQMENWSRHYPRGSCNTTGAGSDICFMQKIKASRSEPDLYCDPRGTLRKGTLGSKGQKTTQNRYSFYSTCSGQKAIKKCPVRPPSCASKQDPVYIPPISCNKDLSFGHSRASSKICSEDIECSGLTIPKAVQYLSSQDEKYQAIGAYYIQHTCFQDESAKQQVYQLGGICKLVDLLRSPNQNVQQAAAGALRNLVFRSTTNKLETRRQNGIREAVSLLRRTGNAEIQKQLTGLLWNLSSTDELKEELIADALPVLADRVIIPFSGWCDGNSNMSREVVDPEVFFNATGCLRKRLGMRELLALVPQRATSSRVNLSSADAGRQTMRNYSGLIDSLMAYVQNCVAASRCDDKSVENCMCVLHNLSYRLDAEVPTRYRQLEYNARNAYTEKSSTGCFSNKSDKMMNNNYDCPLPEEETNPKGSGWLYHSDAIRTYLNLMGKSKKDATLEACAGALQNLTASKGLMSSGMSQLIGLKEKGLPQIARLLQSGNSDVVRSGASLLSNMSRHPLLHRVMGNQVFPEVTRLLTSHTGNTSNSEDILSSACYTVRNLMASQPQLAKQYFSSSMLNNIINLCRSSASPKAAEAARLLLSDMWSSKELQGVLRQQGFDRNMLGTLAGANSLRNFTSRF

[9] = molecular target: Kinesin-1 heavy chain (Homo sapiens) (UniProt P33176); test: Binding affinity to KIF5B in human NCI-H23 cells at 1 uM by mass spectrometry based pull down assay; type: cell-based
[10] = molecular target: HCLS1-associated protein X-1 (Homo sapiens) (UniProt O00165); test: Binding affinity to HAX1 in human NCI-H23 cells at 1 uM by mass spectrometry based pull down assay; type: cell-based
HCLS1-associated protein X-1 (Homo sapiens), sequence (O00165 whole entry): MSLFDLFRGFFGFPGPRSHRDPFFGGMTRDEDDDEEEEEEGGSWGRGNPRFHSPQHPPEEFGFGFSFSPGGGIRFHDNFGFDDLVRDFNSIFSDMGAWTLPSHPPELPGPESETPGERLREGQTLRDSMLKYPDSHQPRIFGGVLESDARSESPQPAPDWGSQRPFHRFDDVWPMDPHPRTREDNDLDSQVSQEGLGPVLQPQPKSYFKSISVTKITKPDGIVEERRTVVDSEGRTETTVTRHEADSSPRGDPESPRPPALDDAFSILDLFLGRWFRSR

[11] = molecular target: ADP-ribose glycohydrolase OARD1 (Homo sapiens) (UniProt Q9Y530); test: Binding affinity to OARD1 in human NCI-H23 cells at 1 uM by mass spectrometry based pull down assay; type: cell-based
ADP-ribose glycohydrolase OARD1 (Homo sapiens), sequence (Q9Y530 whole entry): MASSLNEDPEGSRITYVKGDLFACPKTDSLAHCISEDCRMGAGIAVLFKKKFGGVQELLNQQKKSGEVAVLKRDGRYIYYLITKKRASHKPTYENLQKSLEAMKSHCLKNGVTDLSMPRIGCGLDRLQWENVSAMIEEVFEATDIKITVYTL

[12] = molecular target: DnaJ homolog subfamily B member 6 (Homo sapiens) (UniProt O75190); test: Binding affinity to DNAJB6 in human NCI-H23 cells at 1 uM by mass spectrometry based pull down assay; type: cell-based
DnaJ homolog subfamily B member 6 (Homo sapiens), sequence (O75190 whole entry): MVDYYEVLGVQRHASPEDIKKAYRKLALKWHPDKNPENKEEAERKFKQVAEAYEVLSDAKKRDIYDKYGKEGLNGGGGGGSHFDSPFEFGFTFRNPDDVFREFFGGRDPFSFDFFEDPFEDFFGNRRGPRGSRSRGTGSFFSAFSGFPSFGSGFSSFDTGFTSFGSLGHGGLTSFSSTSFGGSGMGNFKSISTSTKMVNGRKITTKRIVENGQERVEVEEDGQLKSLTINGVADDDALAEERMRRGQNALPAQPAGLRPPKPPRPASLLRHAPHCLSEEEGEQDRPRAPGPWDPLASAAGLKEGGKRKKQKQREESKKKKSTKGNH

[13] = molecular target: Kelch-like ECH-associated protein 1 (Homo sapiens) (UniProt Q14145); test: Binding affinity to KEAP1 in human NCI-H23 cells at 1 uM by mass spectrometry based pull down assay; type: cell-based
Kelch-like ECH-associated protein 1 (Homo sapiens), sequence (Q14145 whole entry): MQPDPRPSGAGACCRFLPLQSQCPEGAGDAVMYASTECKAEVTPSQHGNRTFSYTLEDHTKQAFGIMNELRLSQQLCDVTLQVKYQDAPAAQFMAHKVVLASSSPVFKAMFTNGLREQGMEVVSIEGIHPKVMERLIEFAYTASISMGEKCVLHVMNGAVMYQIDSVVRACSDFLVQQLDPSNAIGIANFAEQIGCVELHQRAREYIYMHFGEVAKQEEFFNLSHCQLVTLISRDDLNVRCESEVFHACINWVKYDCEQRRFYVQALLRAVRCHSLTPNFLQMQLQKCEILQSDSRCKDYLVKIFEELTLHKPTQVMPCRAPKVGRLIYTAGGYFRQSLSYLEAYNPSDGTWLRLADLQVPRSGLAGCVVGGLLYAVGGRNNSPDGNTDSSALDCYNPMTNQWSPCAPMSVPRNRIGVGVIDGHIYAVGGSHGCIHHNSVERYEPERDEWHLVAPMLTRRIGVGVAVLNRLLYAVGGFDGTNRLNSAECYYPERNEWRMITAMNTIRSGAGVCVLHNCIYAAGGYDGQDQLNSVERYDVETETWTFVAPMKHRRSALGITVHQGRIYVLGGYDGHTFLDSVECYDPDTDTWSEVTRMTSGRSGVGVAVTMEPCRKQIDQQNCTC

[14] = molecular target: T2, 80S Ribosome (Homo sapiens); test: Binding affinity to RPL31 in human NCI-H358 cells at 1 uM by mass spectrometry based pull down assay; type: cell-based
[15] = molecular target: RNA-binding protein 3 (Homo sapiens) (UniProt P98179); test: Binding affinity to RBM3 in human NCI-H23 cells at 1 uM by mass spectrometry based pull down assay; type: cell-based
RNA-binding protein 3 (Homo sapiens), sequence (P98179 whole entry): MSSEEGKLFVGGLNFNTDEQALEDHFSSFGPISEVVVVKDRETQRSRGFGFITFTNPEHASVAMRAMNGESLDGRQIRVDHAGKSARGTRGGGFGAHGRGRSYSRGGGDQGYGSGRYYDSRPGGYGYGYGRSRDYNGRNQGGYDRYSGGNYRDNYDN

[16] = molecular target: HCLS1-associated protein X-1 (Homo sapiens) (UniProt O00165); test: Binding affinity to HAX1 in human NCI-H358 cells at 1 uM by mass spectrometry based pull down assay; type: cell-based
[17] = molecular target: Glycogen synthase kinase-3 beta (Homo sapiens) (UniProt P49841); test: Binding affinity to GSK3B in human NCI-H358 cells at 1 uM by mass spectrometry based pull down assay; type: cell-based
Glycogen synthase kinase-3 beta (Homo sapiens), sequence (P49841 whole entry, looked up): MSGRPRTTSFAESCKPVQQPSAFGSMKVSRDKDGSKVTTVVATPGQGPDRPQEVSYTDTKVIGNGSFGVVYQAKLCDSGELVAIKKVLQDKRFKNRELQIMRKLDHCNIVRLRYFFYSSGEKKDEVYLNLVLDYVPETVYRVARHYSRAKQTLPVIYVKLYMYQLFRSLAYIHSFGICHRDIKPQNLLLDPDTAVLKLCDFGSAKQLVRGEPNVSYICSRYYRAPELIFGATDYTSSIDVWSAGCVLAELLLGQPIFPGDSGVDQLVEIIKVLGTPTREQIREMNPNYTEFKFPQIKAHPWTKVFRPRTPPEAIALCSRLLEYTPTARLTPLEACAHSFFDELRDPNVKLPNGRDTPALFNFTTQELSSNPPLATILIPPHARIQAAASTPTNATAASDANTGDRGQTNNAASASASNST

[18] = molecular target: T2, 80S Ribosome (Homo sapiens); test: Binding affinity to RPL17 in human NCI-H358 cells at 1 uM by mass spectrometry based pull down assay; type: cell-based
[19] = molecular target: Actin-related protein 2/3 complex subunit 5 (Homo sapiens) (UniProt O15511); test: Binding affinity to ARPC5 in human NCI-H23 cells at 1 uM by mass spectrometry based pull down assay; type: cell-based

Row | Activity [2] | Activity [3] | Activity [4] | Activity [5] | Activity [6] | Activity [7] | Activity [8] | Activity [9] | Activity [10] | Activity [11] | Activity [12] | Activity [13] | Activity [14] | Activity [15] | Activity [16] | Activity [17] | Activity [18] | Activity [19] | SMILES | inhibition [1] | Activity (NCI-H23)
1 |  |  |  |  |  |  |  |  |  |  |  |  |  |  |  |  |  |  | C=CC(=O)Nc1ccccc1Oc1nc(Nc2cnn(CCOC)c2)ncc1Cl | Active | 
2 | Active | Active | Active | Active | Active | Active | Active | Active | Active | Active | Active | Active | Active | Active | Active | Active | Active | Active | C=CC(=O)Nc1ccccc1Nc1nc(Nc2ccc(N3CCN(CCOCCOCCOCCNC(=O)CCCC[C@@H]4SC[C@@H]5NC(=O)N[C@@H]54)CC3)cc2)ncc1Cl |  | Active
